Test results taken from ChEMBL document CHEMBL3399927, “Identification of novel inhibitors of Aurora A with a 3-(pyrrolopyridin-2-yl)indazole scaffold” (Bioorg Med Chem, 2015).
The source made the active and inactive calls. No cut-off for these calls is given here.

Key:
[1] = molecular target: Glycogen synthase kinase-3 beta (Homo sapiens) (UniProt P49841); experiment: Inhibition of GSK3beta (unknown origin) at 1 ug/ml relative to control
[2] = molecular target: Protein kinase C (PKC) (Homo sapiens) (UniProt O94806+P41743+P17252+P05129+Q05655+P05771+Q05513+Q02156+P24723+Q15139+Q04759); experiment: Inhibition of PKC (unknown origin) at 1 ug/ml relative to control
Procedure, shortened: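 Fixed-concentration screen at 1 µg/mL with a Z'-LYTE kinase assay kit.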

[3] = molecular target: Cyclin-dependent kinase 2 (Homo sapiens) (UniProt P24941); experiment: Inhibition of CDK2 (unknown origin) at 1 ug/ml relative to control
[4] = Antiproliferative activity against human HCT116 cells after 72 hrs by MTT assay; format: functional, cell-based; details: HCT-116, 72 h
Procedure, shortened: (§1)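 Cells grown in RPMI-1640 with heat-inactivated 10% FBS, penicillin 100 units/mL and streptomycin 100 μg/mL, at 37 °C under 20% O2, 5% CO2. Compounds dissolved in DMSO at 10.0 mg/mL (stock), then diluted. Cells were plated for 24 h, exposed to a range of concentrations for 72 h, and viability was read by MTT. IC50 is 50% absorbance inhibition versus control cells; means of three experiments.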

[5] = Antiproliferative activity against human SMMC7721 cells after 72 hrs by MTT assay; format: functional, cell-based; details: SMMC-7721, 72 h; procedure, shortened: as §1
HCT-116 [6] = experiment: Induction of apoptosis in human HCT116 cells at 200 nM after 24 hrs by FACS analysis relative to control; format: functional
[7] = molecular target: T1, Inhibitor of nuclear factor kappa-B kinase subunit beta (Homo sapiens) (UniProt O14920); experiment: Inhibition of IKKbeta (unknown origin) at 1 ug/ml relative to control
T1 sequence (whole entry): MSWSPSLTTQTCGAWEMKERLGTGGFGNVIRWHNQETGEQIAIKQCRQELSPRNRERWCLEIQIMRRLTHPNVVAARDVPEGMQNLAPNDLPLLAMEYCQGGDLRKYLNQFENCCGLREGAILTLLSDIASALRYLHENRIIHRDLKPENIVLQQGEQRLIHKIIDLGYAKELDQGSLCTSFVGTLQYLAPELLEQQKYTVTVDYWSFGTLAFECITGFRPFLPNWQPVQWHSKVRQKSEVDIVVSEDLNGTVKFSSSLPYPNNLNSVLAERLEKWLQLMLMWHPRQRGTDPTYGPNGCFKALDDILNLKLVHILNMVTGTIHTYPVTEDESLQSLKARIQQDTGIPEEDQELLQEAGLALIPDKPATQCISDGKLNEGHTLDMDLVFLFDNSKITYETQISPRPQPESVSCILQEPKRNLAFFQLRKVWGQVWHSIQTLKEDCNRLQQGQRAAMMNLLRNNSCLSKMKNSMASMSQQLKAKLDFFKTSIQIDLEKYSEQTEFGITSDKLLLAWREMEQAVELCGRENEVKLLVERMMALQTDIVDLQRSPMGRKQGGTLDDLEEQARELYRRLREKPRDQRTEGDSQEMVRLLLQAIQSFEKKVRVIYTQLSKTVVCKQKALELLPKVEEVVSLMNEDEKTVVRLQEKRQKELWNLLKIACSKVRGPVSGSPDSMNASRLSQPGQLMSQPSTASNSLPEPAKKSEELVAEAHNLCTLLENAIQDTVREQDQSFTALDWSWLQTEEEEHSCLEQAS

[8] = molecular target: T2, Aurora kinase A (Homo sapiens) (UniProt O14965); experiment: Inhibition of human full length Aurora A at 1 ug/ml by Z'-LYTE assay
T2 sequence (whole entry): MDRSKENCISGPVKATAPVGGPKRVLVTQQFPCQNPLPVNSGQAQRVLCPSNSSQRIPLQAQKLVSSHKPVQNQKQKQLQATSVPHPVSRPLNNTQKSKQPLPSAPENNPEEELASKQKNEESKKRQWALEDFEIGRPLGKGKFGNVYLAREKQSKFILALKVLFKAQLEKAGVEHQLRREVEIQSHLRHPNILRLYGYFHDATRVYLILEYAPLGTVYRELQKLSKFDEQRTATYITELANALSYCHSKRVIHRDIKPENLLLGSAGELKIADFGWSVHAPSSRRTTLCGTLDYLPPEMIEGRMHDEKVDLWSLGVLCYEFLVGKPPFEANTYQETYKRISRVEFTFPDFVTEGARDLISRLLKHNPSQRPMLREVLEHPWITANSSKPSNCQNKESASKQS

HCT-116 [9] = experiment: Ratio of taxol IC50 to compound IC50 for human HCT116 cells; format: functional
[10] = molecular target: T3, Serine/threonine-protein kinase Chk1 (Homo sapiens) (UniProt O14757); experiment: Inhibition of CHK1 (unknown origin) at 1 ug/ml relative to control
T3 sequence (whole entry): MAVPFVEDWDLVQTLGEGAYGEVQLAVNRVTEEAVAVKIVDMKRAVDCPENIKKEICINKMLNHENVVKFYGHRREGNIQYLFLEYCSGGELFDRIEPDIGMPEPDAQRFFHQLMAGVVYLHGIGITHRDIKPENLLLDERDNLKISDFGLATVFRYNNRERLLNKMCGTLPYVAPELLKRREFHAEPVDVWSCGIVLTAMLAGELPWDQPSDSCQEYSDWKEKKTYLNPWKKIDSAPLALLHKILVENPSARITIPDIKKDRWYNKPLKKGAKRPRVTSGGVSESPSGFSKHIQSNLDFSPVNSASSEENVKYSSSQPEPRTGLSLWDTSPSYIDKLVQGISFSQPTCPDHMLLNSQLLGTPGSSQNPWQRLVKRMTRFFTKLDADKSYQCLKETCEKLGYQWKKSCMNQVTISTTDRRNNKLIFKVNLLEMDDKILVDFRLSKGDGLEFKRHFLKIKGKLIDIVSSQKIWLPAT
Procedure, shortened: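 Fixed-concentration screen at 1 µg/mL using the luminescent ADP-Glo assay.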

[11] = Cell cycle arrest in human HCT116 cells assessed as accumulation at G2/M phase at 200 nM after 24 hrs by FACS analysis; format: functional, cell-based; details: HCT-116
[12] = molecular target: Dual specificity mitogen-activated protein kinase kinase 1 (Homo sapiens) (UniProt Q02750); experiment: Inhibition of MEK1 (unknown origin) at 1 ug/ml relative to control
KB = experiment: Antiproliferative activity against human KB cells after 72 hrs by MTT assay; format: functional, cell-based; procedure, shortened: as §1
Aurora kinase A = molecular target: T4, Aurora kinase A (Homo sapiens, UniProt O14965); experiment: Inhibition of human full length Aurora A by Z'-LYTE assay
T4 sequence (O14965 whole entry): T2 sequence (whole entry)

[13] = molecular target: Serine/threonine-protein kinase B-raf (Homo sapiens) (UniProt P15056); experiment: Inhibition of BRAF (unknown origin) at 1 ug/ml relative to control
A549 = experiment: Antiproliferative activity against human A549 cells after 72 hrs by MTT assay; format: functional, cell-based; details: A549, 72 h
[14] = Antiproliferative activity against human HL60 cells after 72 hrs by MTT assay; format: functional, cell-based; details: HL-60, 72 h; procedure, shortened: as §1
[15] = Apparent permeability across apical to basolateral side in MDCK cells by HPLC; format: ADME, cell-based, Canis lupus familiaris; details: dog
[16] = Cell cycle arrest in human HCT116 cells assessed as accumulation at G2/M phase after 24 hrs by FACS analysis; format: functional, cell-based; details: HCT-116
[17] = molecular target: Cell division cycle 7-related protein kinase (Homo sapiens) (UniProt O00311); experiment: Inhibition of CDC7 (unknown origin)
Cell division cycle 7-related protein kinase (Homo sapiens), sequence (O00311 whole entry, looked up): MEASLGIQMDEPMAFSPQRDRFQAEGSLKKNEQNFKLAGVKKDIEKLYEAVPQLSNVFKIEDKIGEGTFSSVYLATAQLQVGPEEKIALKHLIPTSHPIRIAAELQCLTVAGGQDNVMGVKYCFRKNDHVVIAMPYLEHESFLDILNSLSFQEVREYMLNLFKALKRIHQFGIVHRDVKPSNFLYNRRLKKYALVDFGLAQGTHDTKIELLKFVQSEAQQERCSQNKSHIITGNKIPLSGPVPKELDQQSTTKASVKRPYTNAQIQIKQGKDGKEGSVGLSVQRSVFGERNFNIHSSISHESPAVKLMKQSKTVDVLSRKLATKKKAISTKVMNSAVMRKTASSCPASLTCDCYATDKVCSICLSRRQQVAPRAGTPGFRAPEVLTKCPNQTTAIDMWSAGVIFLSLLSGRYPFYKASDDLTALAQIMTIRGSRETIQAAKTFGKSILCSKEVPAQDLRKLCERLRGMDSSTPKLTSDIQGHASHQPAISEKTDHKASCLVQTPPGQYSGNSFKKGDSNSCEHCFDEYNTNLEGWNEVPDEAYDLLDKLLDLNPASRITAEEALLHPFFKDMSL

Glycogen synthase kinase-3 beta (Homo sapiens), sequence (P49841 whole entry, looked up): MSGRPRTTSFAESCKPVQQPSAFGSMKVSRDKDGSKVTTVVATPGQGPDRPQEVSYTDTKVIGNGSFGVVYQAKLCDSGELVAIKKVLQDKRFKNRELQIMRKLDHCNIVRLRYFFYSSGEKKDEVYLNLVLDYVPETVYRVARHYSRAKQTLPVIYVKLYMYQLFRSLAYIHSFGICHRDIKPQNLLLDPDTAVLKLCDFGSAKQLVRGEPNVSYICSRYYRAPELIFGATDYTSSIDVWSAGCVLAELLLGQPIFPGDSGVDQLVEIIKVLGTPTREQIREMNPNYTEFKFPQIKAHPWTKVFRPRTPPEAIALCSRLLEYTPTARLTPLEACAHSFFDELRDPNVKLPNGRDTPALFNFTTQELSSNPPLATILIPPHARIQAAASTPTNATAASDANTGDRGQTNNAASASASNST
Serine/threonine-protein kinase B-raf (Homo sapiens), sequence (P15056 whole entry): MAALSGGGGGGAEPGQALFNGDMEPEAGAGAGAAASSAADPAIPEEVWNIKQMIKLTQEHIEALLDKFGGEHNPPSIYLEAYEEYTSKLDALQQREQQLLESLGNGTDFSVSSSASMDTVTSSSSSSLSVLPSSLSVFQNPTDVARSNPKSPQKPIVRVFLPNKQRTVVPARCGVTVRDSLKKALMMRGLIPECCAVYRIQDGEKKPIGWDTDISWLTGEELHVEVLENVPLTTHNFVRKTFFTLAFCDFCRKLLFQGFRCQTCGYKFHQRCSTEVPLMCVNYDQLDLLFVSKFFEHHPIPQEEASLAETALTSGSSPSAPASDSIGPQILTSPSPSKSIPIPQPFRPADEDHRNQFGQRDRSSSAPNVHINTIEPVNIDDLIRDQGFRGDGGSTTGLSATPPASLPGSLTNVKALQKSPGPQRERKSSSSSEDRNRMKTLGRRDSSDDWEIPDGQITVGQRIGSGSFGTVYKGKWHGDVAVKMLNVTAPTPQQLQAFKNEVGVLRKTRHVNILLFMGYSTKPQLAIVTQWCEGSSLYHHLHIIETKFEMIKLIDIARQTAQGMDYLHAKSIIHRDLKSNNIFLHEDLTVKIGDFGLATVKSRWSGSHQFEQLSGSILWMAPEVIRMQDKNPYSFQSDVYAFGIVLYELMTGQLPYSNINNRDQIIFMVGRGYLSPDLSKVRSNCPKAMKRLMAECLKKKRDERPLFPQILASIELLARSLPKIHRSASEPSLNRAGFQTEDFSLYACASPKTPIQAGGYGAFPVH
Dual specificity mitogen-activated protein kinase kinase 1 (Homo sapiens), sequence (Q02750 whole entry): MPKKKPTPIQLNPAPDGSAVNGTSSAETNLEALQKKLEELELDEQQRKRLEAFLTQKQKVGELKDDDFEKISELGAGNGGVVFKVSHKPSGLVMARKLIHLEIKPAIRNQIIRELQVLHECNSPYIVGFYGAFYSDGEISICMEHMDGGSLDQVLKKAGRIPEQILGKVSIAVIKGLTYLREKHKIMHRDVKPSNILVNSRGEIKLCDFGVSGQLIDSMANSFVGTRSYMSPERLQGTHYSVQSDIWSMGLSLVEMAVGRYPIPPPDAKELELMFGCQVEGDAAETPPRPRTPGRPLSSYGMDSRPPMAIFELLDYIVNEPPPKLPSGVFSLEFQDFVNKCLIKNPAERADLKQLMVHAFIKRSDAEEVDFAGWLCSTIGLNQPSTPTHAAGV

SMILES | inhibition [1] [%] | inhibition [2] [%] | inhibition [3] [%] | IC50 [4] [nM] | IC50 [5] [nM] | Activity (HCT-116 [6]) [%] | inhibition [7] [%] | inhibition [8] [%] | Ratio IC50 (HCT-116 [9]) | inhibition [10] [%] | Activity [11] | inhibition [12] [%] | IC50 (KB) [nM] | IC50 (Aurora kinase A) [nM] | inhibition [13] [%] | IC50 (A549) [nM] | IC50 [14] [nM] | Papp A→B [15] [×10⁻⁶ cm/s] | Activity [16] | IC50 [17] [nM]
CN(C(=O)Nc1ccccc1)c1ccc2[nH]c(-c3n[nH]c4ccccc34)cc2n1 | 19.3 | 0.62 | 13.8 | 1.3 | 280 | 25.4 | 0.55 | 75.4 | 3 | 20.5 | Active | 6.64 | 32 | 519 | 16.4 | 1430 | 8.3 | 6.07 | Dose-dependent effect | 
N#Cc1ccc2c(-c3cc4cc(CN5CCOCC5)ccc4[nH]3)n[nH]c2c1 |  |  |  |  |  |  |  |  |  |  |  |  |  |  |  |  |  |  |  | 11
